# Residues, ends and D or L forms follow the SMILES beside them.
# How the values were obtained:
# [1] = tested on: Aβ42-induced toxicity in differentiated PC-12 cells; assay: Inhibition of Aβ42-induced neurotoxicity, MTT assay; type: cell-based, rat; settings: for Inhibition of Aβ42-induced neurotoxicity, single-dose screen: Aβ42 10 μM with 10-fold excess of derivative, 24 h, MTT, n ≥ 18
# [Y20]Aβ42 = [Y20]Aβ42 (Homo sapiens, UniProt P05067, F691Y/Y681F); assay: Intrinsic Y fluorescence; type: binding; settings: [Y20]Aβ42 5 μM, peptide 50 μM, pH 7.4, 22°C
# [Y30]Aβ42 = [Y30]Aβ42 (Homo sapiens, UniProt P05067, A701Y/Y681F); assay: Intrinsic Y fluorescence; type: binding; settings: [Y30]Aβ42 5 μM, peptide 50 μM, pH 7.4, 22°C
# [Y42]Aβ42 = [Y42]Aβ42 (Homo sapiens, UniProt P05067, A713Y/Y681F); assay: Intrinsic Y fluorescence; type: binding; settings: [Y42]Aβ42 5 μM, peptide 50 μM, pH 7.4, 22°C
# [2] = tested on: α-synuclein-induced toxicity in differentiated PC-12 cells; assay: Inhibition of α-synuclein-induced toxicity, MTT assay; type: cell-based, rat; settings: α-synuclein 15 μM, increasing Aβ(39–42) concentrations, 24 h, n ≥ 15
# Summary of the method: (§1)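 PC-12 cells differentiated with nerve growth factor (100 ng/mL, 48 h), then exposed for 24 h to the toxin with or without a range of test compound concentrations. Viability by MTT, scaled between medium and 1 μM staurosporine full kill (100% reduction). Controls were NaOH-matched vehicle and medium alone. Mean ± SEM of ≥3 independent experiments, 5 replicates per point.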
# WT Aβ42 = WT Aβ42 (Homo sapiens, UniProt P05067); assay: Intrinsic Y fluorescence; type: binding; settings: peptide 50 μM, pH 7.4, 22°C
# Summary of the method: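 HFIP-treated peptide films were dissolved in 60 mM NaOH (10% of final volume) and diluted in 10 mM sodium phosphate, pH 7.4, to nominal Aβ42 5 μM ± test peptide 50 μM. Samples were spun at 5,000 g for 1 min, with concentrations verified by amino acid analysis. Ex 280 nm, em 290–400 nm, 22°C, ≥10 scans immediately. Buffer-subtracted, area integrated per micromole, normalized to Aβ42 alone; 4 experiments.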
# [3] = tested on: alamethicin-induced toxicity in differentiated PC-12 cells; assay: Inhibition of alamethicin-induced toxicity, MTT assay; type: cell-based, rat; settings: alamethicin 4 μM, increasing Aβ(39–42) concentrations, 24 h, n ≥ 15
# Summary of the method: as §1
# [4] = tested on: mouse primary hippocampal neurons; settings: cited from earlier work
# [Y1]Aβ42 = [Y1]Aβ42 (Homo sapiens, UniProt P05067, D672Y/Y681F); assay: Intrinsic Y fluorescence; type: binding; settings: [Y1]Aβ42 5 μM, peptide 50 μM
compound,measurement,setting,value
VVAA,"Inhibition of Aβ42-induced neurotoxicity, single-dose screen",[1],lost inhibitory activity
CC[C@H](C)[C@H](NC(=O)[C@@H](NC(=O)[C@@H](N)C(C)C)C(C)C)C(=O)N[C@@H](C)C(=O)O [Aβ(39–42)],Change of [Y20]Aβ42 fluorescence upon addition of peptide,[Y20]Aβ42,did not change significantly
same,Dose dependence of inhibition of Aβ42-induced toxicity,"[1]; Aβ42 10 μM, MTT and LDH",dose-dependent inhibition
same,Change of [Y30]Aβ42 fluorescence upon addition of peptide,[Y30]Aβ42,did not change significantly
same,Change of [Y42]Aβ42 fluorescence upon addition of peptide,[Y42]Aβ42,did not change significantly
same,Protection from α-synuclein-induced toxicity,[2],only weak protection
same,Change of WT Aβ42 fluorescence upon addition of peptide,WT Aβ42; WT Aβ42 5 μM,did not change significantly
same,Protection from alamethicin-induced toxicity,[3],only weak protection
same,Rescue from Aβ42-induced inhibition of miniature excitatory postsynaptic current frequency,[4],significantly rescued
Ac-VVIA,"Inhibition of Aβ42-induced neurotoxicity, single-dose screen",[1],no inhibitory activity
same,Decrease of Aβ42 fluorescence upon addition of peptide,"WT Aβ42; Aβ42 5 μM, mean ± SEM of 4 experiments",19 ± 3%
Ac-AIVV,"Inhibition of Aβ42-induced neurotoxicity, single-dose screen",[1],no inhibitory activity
same,[Y1]Aβ42 fluorescence increase compared with Aβ(39–42),[Y1]Aβ42; Fig. S3,significantly lower
CC[C@H](C)[C@H](NC(=O)[C@@H](NC(=O)[C@@H](N)C(C)C)C(C)C)C(=O)N[C@@H](C)C(N)=O [VVIA-NH2] (H-VVIA-NH2),"Inhibition of Aβ42-induced neurotoxicity, single-dose screen",[1],as active as Aβ(39–42)
same,Decrease of [Y30]Aβ42 fluorescence upon addition of peptide,[Y30]Aβ42; mean ± SEM of 4 experiments,24 ± 3%
same,Fold lower [Y1]Aβ42 fluorescence increase than with unmodified Aβ(39–42),[Y1]Aβ42,1.8 times

# — paper PMC3240737 (Journal of medicinal chemistry, 2011)
